What all share (type): functional, cell-based
The subject of one assay is FM3A. Nature of the assay: Compound was tested for the inhibition of murine mammary carcinoma FM3A cell proliferation. The conditions noted are these: Mus musculus. The gist of the method: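 FM3A cells in Eagle's minimal essential medium with 10% fetal calf serum, 2 mM L-glutamine, 0.075% NaHCO3. Seeded 5 × 10⁴ cells/well (200 μL) with varying compound concentrations and incubated 48 h at 37 °C, humidified CO2 atmosphere. Cell number from Coulter counter. IC50 = concentration reducing viable cells by 50%.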

The next assay relates to L1210. Nature of the assay: Compound was tested for the inhibition of murine leukemia L1210 cell proliferation. The settings on record: Mus musculus. The gist of the method:
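L1210 cells maintained in Eagle's minimal essential medium with 10% fetal calf serum, 2 mM L-glutamine, 0.075% NaHCO3. Exposed to varying compound concentrations at 5 × 10⁴ cells/well (200 μL) and grown 48 h at 37 °C, humidified CO2 atmosphere. Counted with Coulter counter. IC50 = concentration reducing viable cells by 50%. Means of at least two or three independent experiments.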

The test system of the next assay is MT4. Nature of the assay: Compound was tested for the inhibition of human T-lymphoblast MT-4 cell proliferation. A digest of the protocol:
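MT-4 cells grown in RPMI-1640 with 10% fetal calf serum, 2 mM L-glutamine, 0.075% NaHCO3. Seeded at 6.25 × 10⁴ cells/well with varying compound concentrations and cultured 120 h at 37 °C, humidified CO2 atmosphere. Viable cells counted by trypan blue staining under microscope. IC50 = concentration reducing viable cell number by 50%. Means of at least two or three independent experiments.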

The test system of another assay is MOLT-4F. Nature of the assay: Compound was tested for the inhibition of human T-lymphoblast Molt/4F cell proliferation. A digest of the protocol: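 Molt/4F cells in RPMI-1640 with 10% fetal calf serum, 2 mM L-glutamine, 0.075% NaHCO3. Plated at 6.25 × 10⁴ cells/well across varying compound concentrations and grown 72 h at 37 °C, humidified CO2 atmosphere. Cells counted with Coulter counter. IC50 = concentration reducing viable cell number by 50%. Means of at least two or three independent experiments.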

The term IC50 denotes the point on the concentration scale where inhibition reaches its midpoint. Read a low IC50 as greater potency in that assay. `C=Cc1cc(=O)[nH]c(=O)n1C1O[C@H](CO)[C@@H](O)[C@H]1O` (stereo partly specified): the IC50 in the assay on FM3A worked out at 24 µM; in the assay on L1210, 21 µM; in the assay with MT4 it was 11 µM; in the assay with MOLT-4F, 14 µM.

As for `C#Cc1nc2c(N)ncnc2n1[C@@H]1O[C@H](CO)[C@@H](O)[C@H]1O`, the IC50 came out at 27 µM with FM3A, 54 µM in the assay on L1210, 22 µM in the assay on MT4 and 25 µM in the assay with MOLT-4F.

Regarding `C#Cc1cc(=O)[nH]c(=O)n1C1O[C@H](CO)[C@@H](O)[C@H]1O` (stereo partly specified), the IC50 in the assay on FM3A was greater than 372 µM; with L1210, greater than 372 µM; in the assay with MT4, 286 µM; with MOLT-4F, greater than 372 µM.

In the case of `C=Cc1nc2c(N)ncnc2n1[C@@H]1O[C@H](CO)[C@@H](O)[C@H]1O`, the IC50 in the assay on FM3A was determined as 145 µM; in the assay with L1210, 190 µM; with MT4, 15 µM; with MOLT-4F, 6.5 µM.
